According to ChEMBL document CHEMBL5344453, “Selective Recognition of c-KIT 1 G-Quadruplex by Structural Tuning of Heteroaromatic Scaffolds and Side Chains” (ACS Med Chem Lett, 2024):
Calls of active or inactive are those of the source. The calls are words filed in the database; no cut-off is given here.

How the values were obtained:
[1] = test system: K562; assay: Induction of apoptosis in human K562 cells assessed as apoptosis at 5.5 uM incubated for 24 hrs by FITC-Annexin V and PI analysis; format: functional
Summary of the method: (§1)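 K562 cells were treated with ligand (3 and 6 μM or 5.5 and 11 μM) and dual-stained with annexin V and PI. Early and late apoptotic populations were quantified by flow cytometry dot plot analysis.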

[2] = Reduction of c-KIT oncogene expression in human K562 cells transfected with c-KIT plasmid construct assessed as reduction in luciferase expression at 5.5 uM measured after 36 hrs by luciferase reporter assay; format: functional
Summary of the method: (§2)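 K562 cells were transfected with luciferase plasmids carrying the c-KIT, c-MYC or BCL-2 promoter G4. They were then treated with ligand (3 and 6 μM or 5.5 and 11 μM), and relative luciferase expression was measured.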

[3] = test system: K562; assay: Induction of apoptosis in human K562 cells assessed as apoptosis at 11 uM incubated for 24 hrs by FITC-Annexin V and PI analysis; format: functional; summary of the method: as §1
[4] = test system: Quadruplex DNA; assay: Stabilization of G-quadruplex VEGF 5-FAM-CGGGGCGGGCCGGGGGCGGGGT-TAMRA-3 (unknown origin) assessed as change in melting temperature at 1 uM incubated for 1 hr in dark condition by FRET-based melting assay; format: nucleic-acid assay
Summary of the method: (§3)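 FRET melting of dual-fluorophore-tagged oligonucleotides (200 nM) in 60 mM potassium cacodylate buffer, pH 7.4, with ligand at 1 μM; ΔTm taken against the ligand-free oligonucleotide Tm as control.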

[5] = test system: Quadruplex DNA; assay: Stabilization of G-quadruplex c-KIT1 5-FAM-GGGAGGGCGCTGGGAGGAGGG-TAMRA-3 (unknown origin) assessed as change in melting temperature at 1 uM incubated for 1 hr in dark condition by FRET-based melting assay; format: nucleic-acid assay; summary of the method: as §3
[6] = test system: Quadruplex DNA; assay: Stabilization of G-quadruplex c-MYC 5-FAM-TGGGGAGGGTGGGGAGGGTGGGGAAGG-TAMRA- 3 (unknown origin) assessed as change in melting temperature at 1 uM incubated for 1 hr in dark condition by FRET-based melting assay; format: nucleic-acid assay; summary of the method: as §3
[7] = test system: K562; assay: Attenuation of proto-oncogene expression in human c-KIT-positive K562 cells assessed as reduction in c-KIT oncogene expression at 5.5 uM measured after 24 hrs by qRT-PCR analysis relative to control; format: functional
Summary of the method: (§4)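 K562 cells treated 24 h at two doses per ligand (3 and 6 μM, 5.5 and 11 μM; positive control 2 and 4 μM). c-KIT, c-MYC and BCL-2 mRNA measured by qRT-PCR and normalized to housekeeping gene 18s, relative to untreated control.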

[8] = test system: K562; assay: Attenuation of proto-oncogene expression in human c-KIT-positive K562 cells assessed as reduction in c-KIT oncogene expression at 11 uM measured after 24 hrs by qRT-PCR analysis relative to control; format: functional; summary of the method: as §4
[9] = Reduction of c-KIT protein expression in human K562 cells at 5.5 uM measured after 24 hrs by Western blotting analysis relative to control; format: functional
Summary of the method: (§5)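 K562 cells were treated with ligand (3 and 6 μM or 5.5 and 11 μM). c-KIT protein was measured by Western blot with GAPDH as the housekeeping reference, relative to control.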

[10] = test system: K562; assay: Cytotoxicity against human c-KIT-positive K562 cells assessed as cell viability measured after 24 hrs by XTT formazan assay; format: functional, cell-based; conditions: K562, 24 h
[11] = Reduction of c-MYC oncogene expression in human K562 cells transfected with c-MYC plasmid construct assessed as reduction in luciferase expression at 5.5 uM measured after 36 hrs by luciferase reporter assay; format: functional
Summary of the method: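 Promoter luciferase reporter: K562 cells transfected with a c-MYC promoter G4-containing luciferase-expressing plasmid, then ligand-treated at two doses each (3 and 6 μM, or 5.5 and 11 μM); read-out as relative luciferase expression, reported as percent reduction.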

[12] = test system: MCF7; assay: Cytotoxicity against human MCF7 cells assessed as cell viability measured after 24 hrs by XTT formazan assay; format: functional, cell-based; conditions: MCF7, 24 h
[13] = Effect on proto-oncogene expression in human c-KIT-positive K562 cells assessed as down regulation in BCL-2 oncogene expression at 11 uM measured after 24 hrs by qRT-PCR analysis relative to control; format: functional; summary of the method: as §4
[14] = Effect on proto-oncogene expression in human c-KIT-positive K562 cells assessed as upregulation in BCL-2 oncogene expression at 5.5 uM measured after 24 hrs by qRT-PCR analysis relative to control; format: functional; summary of the method: as §4
[15] = test system: Quadruplex DNA; assay: Stabilization of G-quadruplex c-KIT2 5-FAM-GGGCGGGCGCGAGGGAGGGG-TAMRA-3 (unknown origin) assessed as change in melting temperature at 1 uM incubated for 1 hr in dark condition by FRET-based melting assay; format: nucleic-acid assay; summary of the method: as §3
[16] = Reduction of c-MYC oncogene expression in human K562 cells transfected with c-MYC plasmid construct assessed as reduction in luciferase expression at 11 uM measured after 36 hrs by luciferase reporter assay; format: functional; summary of the method: as §2
[17] = Effect on proto-oncogene expression in human c-KIT-positive K562 cells assessed as upregulation in c-MYC oncogene expression at 11 uM measured after 24 hrs by qRT-PCR analysis relative to control; format: functional; summary of the method: as §4
[18] = Reduction of BCL-2 oncogene expression in human K562 cells transfected with BCL-2 plasmid construct assessed as reduction in luciferase expression at 5.5 uM measured after 36 hrs by luciferase reporter assay; format: functional; summary of the method: as §2
[19] = Reduction of BCL-2 oncogene expression in human K562 cells transfected with BCL-2 plasmid construct assessed as reduction in luciferase expression at 11 uM measured after 36 hrs by luciferase reporter assay; format: functional; summary of the method: as §2
[20] = Induction of cell permeation in human c-KIT-positive K562 cell membrane assessed as fold increase in (G- quadruplex/antibody complex) BG4 foci at 5.5 uM measured after 24 hrs by immunofluorescence assay; format: functional
Summary of the method: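 K562 cells were treated with ligand (3 or 5.5 μM) and immunostained with G4-specific antibody BG4. Nuclear BG4 foci were counted by confocal microscopy and expressed relative to untreated cells.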

[21] = Reduction of c-KIT protein expression in human K562 cells at 11 uM measured after 24 hrs by Western blotting analysis relative to control; format: functional; conditions: K562, read-out: INH; summary of the method: as §5
[22] = Effect on proto-oncogene expression in human c-KIT-positive K562 cells assessed as upregulation in c-MYC oncogene expression at 5.5 uM measured after 24 hrs by qRT-PCR analysis relative to control; format: functional; summary of the method: as §4
[23] = test system: Quadruplex DNA; assay: Stabilization of calf thymus […] ds DNA 5-FAM-CAATCGGATCGAATTCGATCCGATTG-TAMRA-3 assessed as change in melting temperature at 1 uM incubated for 1 hr in dark condition by FRET-based melting assay; format: nucleic-acid assay; conditions: Bos taurus; summary of the method: as §3
[24] = Reduction of c-KIT oncogene expression in human K562 cells transfected with c-KIT plasmid construct assessed as reduction in luciferase expression at 11 uM measured after 36 hrs by luciferase reporter assay; format: functional; summary of the method: as §2
[25] = test system: Quadruplex DNA; assay: Stabilization of fluorophore tagged G-quadruplex c-KIT1 (unknown origin) assessed as change in melting temperature in presence of 0 to 100 equiv calf thymus DNA at 1 uM incubated for 1 hr in dark condition by competitive FRET-based melting assay; format: nucleic-acid assay
Summary of the method: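 Competitive FRET melting with fluorophore-labeled c-KIT 1 G-quadruplex and 1 μM ligand. Unlabeled calf thymus DNA was added at 0, 1, 5, 10, 50 and 100 molar equivalents over the labeled DNA, and ΔTm was monitored.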

[26] = test system: Quadruplex DNA; assay: Stabilization of G-quadruplex BCL2 5-FAM-AGGGGCGGGCGCGGGAGGAAGGGGGCGGGAGCGGGGCTG-TAMRA-3 (unknown origin) assessed as change in melting temperature at 1 uM incubated for 1 hr in dark condition by FRET-based melting assay; format: nucleic-acid assay; summary of the method: as §3
[27] = test system: K562; assay: Induction of cell cycle arrest in human K562 cells assessed as accumulation at G0/G1 phase at 5.5 to 11 uM incubated for 24 hrs by propidium iodide based assay; format: functional; conditions: dose 5.5-11 µM
Summary of the method: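 K562 cells were treated with ligand (3 and 6 μM or 5.5 and 11 μM) and stained with propidium iodide. The fraction of cells in each cell-cycle phase was determined by flow cytometry.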

[28] = Cytotoxicity against HEK293 cells assessed as cell viability measured after 24 hrs by XTT formazan assay; format: toxicity, cell-based; conditions: human
[29] = test system: Quadruplex DNA; assay: Stabilization of G-quadruplex h-TELO 5-FAM-TTGGGTTAGGGTTAGGGTTAGGGA-TAMRA-3 (unknown origin) assessed as change in melting temperature at 1 uM incubated for 1 hr in dark condition by FRET-based melting assay; format: nucleic-acid assay; summary of the method: as §3

CN(C)CCCNC(=O)c1ccc(-n2cc(-c3ccc4oc5ccccc5c4c3)nn2)cc1
Activity [1]: 1% | inhibition at 5.5 µM [2]: 3.3% | Activity [3]: 11% | ΔTm [4]: < 3 °C | ΔTm [5]: < 3 °C | ΔTm [6]: < 3 °C | inhibition at 5.5 µM [7]: > 1% | inhibition at 11 µM [8]: 3% | inhibition at 5.5 µM [9]: 7.8% | IC50 [10]: 11.7 µM | inhibition at 5.5 µM [11]: 6.2% | IC50 [12]: ≥ 19 µM | Activity [13]: 5% | Activity [14]: 8% | ΔTm [15]: < 3 °C | inhibition at 11 µM [16]: 10.1% | Activity [17]: 31% | inhibition at 5.5 µM [18]: 9.5% | inhibition at 11 µM [19]: 14% | fold change (FC) [20]: 1.8 | inhibition at 11 µM [21]: -15.8% | Activity [22]: 23% | ΔTm [23]: < 3 °C | inhibition at 11 µM [24]: 7.6% | Activity [25]: Active | ΔTm [26]: < 3 °C | Activity [27]: inactive | IC50 at 24 h [28]: ≥ 50 µM | ΔTm [29]: < 3 °C
